Series [1] in a line: Clearance in rat at 1 mg/kg, iv by LC-MS/MS analysis. Type of series: ADME, organism-based. To be noted: in vivo. The method, boiled down: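 Rat, single 1 mg/kg intravenous dose.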
Series [2] has as its target T1, Serine/threonine-protein kinase Nek2 (Homo sapiens) (UniProt P51955).
T1 sequence (whole entry): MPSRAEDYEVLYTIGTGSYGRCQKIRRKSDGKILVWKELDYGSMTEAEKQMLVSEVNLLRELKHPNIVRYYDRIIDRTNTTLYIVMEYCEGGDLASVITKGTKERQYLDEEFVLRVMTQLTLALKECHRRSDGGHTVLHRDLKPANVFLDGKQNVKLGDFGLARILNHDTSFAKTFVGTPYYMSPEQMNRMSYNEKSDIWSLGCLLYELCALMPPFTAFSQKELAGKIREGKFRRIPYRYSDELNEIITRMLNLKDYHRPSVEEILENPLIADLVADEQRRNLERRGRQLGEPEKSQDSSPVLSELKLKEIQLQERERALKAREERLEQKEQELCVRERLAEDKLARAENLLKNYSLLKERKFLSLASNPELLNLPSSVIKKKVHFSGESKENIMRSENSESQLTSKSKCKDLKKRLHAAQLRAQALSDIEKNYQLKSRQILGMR
As to the kind of experiment: Inhibition of recombinant human full length His-tagged NEK2 expressed in baculovirus expression system at 1 uM relative to control. In short, it runs like this: (§1)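 Forty-kinase selectivity panel; each compound tested at a single 1 µM concentration in the presence of 1 mM ATP; result given as percent inhibition.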

The target of series [3] is T2, Tyrosine-protein kinase JAK3 (Homo sapiens) (UniProt P52333).
T2 sequence (whole entry): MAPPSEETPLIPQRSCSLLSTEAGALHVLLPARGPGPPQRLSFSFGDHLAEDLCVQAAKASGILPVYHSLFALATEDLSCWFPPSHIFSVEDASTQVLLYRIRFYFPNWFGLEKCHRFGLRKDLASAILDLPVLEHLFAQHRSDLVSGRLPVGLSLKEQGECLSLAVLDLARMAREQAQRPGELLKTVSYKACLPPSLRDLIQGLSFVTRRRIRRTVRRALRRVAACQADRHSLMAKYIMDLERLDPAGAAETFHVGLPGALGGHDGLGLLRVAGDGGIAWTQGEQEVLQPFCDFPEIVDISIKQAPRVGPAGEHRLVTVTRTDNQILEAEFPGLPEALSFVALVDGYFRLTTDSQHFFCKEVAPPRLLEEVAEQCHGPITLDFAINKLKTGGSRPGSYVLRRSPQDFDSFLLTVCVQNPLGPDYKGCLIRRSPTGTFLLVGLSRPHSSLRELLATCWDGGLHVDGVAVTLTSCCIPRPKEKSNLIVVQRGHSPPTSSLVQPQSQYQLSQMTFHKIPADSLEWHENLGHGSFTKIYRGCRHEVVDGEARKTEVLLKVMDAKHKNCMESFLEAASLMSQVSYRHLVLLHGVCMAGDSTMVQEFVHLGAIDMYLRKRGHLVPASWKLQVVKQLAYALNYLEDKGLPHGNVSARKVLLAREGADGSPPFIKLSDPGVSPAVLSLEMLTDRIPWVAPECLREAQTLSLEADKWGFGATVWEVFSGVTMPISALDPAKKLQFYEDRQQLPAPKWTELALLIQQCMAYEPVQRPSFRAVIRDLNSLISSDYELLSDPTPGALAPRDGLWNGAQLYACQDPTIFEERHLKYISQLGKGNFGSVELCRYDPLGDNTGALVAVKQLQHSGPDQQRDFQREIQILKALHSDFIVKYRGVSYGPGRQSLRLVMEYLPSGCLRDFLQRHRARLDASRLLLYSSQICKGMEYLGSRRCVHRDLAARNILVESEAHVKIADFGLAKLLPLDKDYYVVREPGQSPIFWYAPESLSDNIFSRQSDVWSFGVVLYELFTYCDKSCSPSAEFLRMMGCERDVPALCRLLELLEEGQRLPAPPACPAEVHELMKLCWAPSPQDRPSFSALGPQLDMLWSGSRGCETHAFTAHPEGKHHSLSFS
The experiment in a line: Inhibition of recombinant human GST-tagged JAK3 expressed in baculovirus expression system at 1 uM relative to control. In short, it runs like this: as §1

Series [4] is described as follows: Oral bioavailability in rat at 1 mg/kg administered via gavage. To be noted: in vivo. The format is ADME, organism-based. The method, boiled down: (§2)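 Rat, oral dosing as a solution.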
In series [5] the target is cAMP-dependent protein kinase catalytic subunit alpha (Homo sapiens) (UniProt P17612). As to the kind of experiment: Inhibition of recombinant human His-tagged PRKACA expressed in Escherichia coli at 1 uM relative to control. In short, it runs like this:
as §1

For series [6], the target named is T3, Serine/threonine-protein kinase Sgk1 (Homo sapiens) (UniProt O00141).
T3 sequence (whole entry): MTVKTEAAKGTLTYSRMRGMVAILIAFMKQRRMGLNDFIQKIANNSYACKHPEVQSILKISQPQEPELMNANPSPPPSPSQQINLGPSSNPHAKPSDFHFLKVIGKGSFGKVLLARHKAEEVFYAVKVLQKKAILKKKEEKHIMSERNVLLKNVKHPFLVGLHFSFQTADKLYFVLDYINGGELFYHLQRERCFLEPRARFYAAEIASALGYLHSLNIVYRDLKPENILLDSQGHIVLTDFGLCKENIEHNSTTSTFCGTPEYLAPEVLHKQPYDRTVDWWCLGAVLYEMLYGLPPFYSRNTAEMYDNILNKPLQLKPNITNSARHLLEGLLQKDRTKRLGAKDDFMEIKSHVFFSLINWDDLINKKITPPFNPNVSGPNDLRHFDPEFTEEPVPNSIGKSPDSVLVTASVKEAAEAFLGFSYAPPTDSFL
As to the kind of experiment: Inhibition of recombinant human GST-tagged SGK1 expressed in baculovirus expression system at 1 uM relative to control. The method, boiled down: as §1

Series [7] is described as follows: Clearance in rat hepatocytes assessed per million cells. Type of series: ADME, cell-based, Hepatocyte.
A short description of series [8]: Thermodynamic solubility of the compound at pH 7.4. The format is physicochemical. To be noted: buffer, read-out: Therm_solubility.
Series [9] concerns the target Fibroblast growth factor receptor 1 (Homo sapiens) (UniProt P11362). The experiment in a line: Inhibition of recombinant human His-tagged FGFR1 cytoplasmic domain expressed in baculovirus expression system at 1 uM relative to control. In short, it runs like this:
as §1

The nature of series [10]: Oral bioavailability in rat at 5 mg/kg administered via gavage. Type of series: ADME, organism-based. Conditions: in vivo. The method, boiled down:
as §2

Six compounds from ChEMBL document CHEMBL4251655 (Eur J Med Chem, 2018) can be followed below.

≈ marks a conversion by molar mass, not a printed value.

Chain of Fibroblast growth factor receptor 1 (Homo sapiens) (P11362 22-822 limits assumed): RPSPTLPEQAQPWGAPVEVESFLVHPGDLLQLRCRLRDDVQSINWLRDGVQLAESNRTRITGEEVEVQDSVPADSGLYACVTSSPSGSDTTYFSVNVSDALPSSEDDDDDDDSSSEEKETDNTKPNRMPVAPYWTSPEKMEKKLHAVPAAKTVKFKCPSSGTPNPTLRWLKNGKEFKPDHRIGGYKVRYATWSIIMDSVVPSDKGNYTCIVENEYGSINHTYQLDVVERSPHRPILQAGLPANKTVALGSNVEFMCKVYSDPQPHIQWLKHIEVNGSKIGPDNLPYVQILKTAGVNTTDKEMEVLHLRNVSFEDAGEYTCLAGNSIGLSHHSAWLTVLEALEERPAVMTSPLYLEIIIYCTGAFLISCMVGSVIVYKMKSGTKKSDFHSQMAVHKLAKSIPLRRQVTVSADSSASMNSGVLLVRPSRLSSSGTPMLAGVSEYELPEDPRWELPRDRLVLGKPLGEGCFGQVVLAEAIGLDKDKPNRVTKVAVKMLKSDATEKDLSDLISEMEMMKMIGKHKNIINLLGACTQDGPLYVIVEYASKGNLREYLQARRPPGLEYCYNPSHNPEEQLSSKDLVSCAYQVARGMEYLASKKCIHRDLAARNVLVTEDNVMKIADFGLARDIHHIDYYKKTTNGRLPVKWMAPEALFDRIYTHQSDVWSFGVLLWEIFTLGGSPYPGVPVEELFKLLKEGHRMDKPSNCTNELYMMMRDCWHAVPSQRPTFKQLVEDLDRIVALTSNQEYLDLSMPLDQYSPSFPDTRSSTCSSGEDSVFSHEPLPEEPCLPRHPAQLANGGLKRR

The term clearance denotes a measure of how efficiently the substance is removed, as volume per time. A higher clearance goes with a high capacity for elimination. What is called inhibition is the drop in the measured response relative to a control, in per cent. What is called bioavailability is the share of a dose that reaches the circulation, judged against a reference dose that is usually intravenous. `COc1ccc(S(C)(=O)=O)cc1C(=O)Nc1cccc(-c2nncn2C(C)C)n1` yielded a clearance in [1] of 41 mL/min/kg. Besides, the inhibition was 1% in series [2], 12% in series [3], -5% in [5] and 2% in [6]. The same compound returned a bioavailability in series [4] of 8%. For the same compound, the CLH in [7] is < 6 µL/min/1e6 cells. Moreover, the solubility thermodynamic in [8] was determined as 5 µM (≈ 2.08 µg/mL).

Turning to `COc1cc(C)c(S(N)(=O)=O)cc1C(=O)Nc1cccc(-c2nncn2C(C)C)n1`, the inhibition in series [9] turned out to be 2%; in [2], 0%; in series [3], 16%; in series [5], 1%; in series [6], 1%.

For `COc1ccc(C(N)=O)cc1C(=O)Nc1cccc(-c2nncn2C(C)C)n1`, the inhibition in [9] was -2%; in [5] it was -1%; in [6], -9%.

With `COc1cc(C)c(C(N)=O)cc1C(=O)Nc1cccc(-c2nncn2C(C)C)n1`, the inhibition in series [9] was 2%; in series [3] it was 3%; in series [5] it was -1%; in series [6] it was -2%.

For the compound `COc1cc(C)c(S(C)(=O)=O)cc1C(=O)Nc1cccc(-c2nncn2C(C)C)n1`, the inhibition in series [9] was determined as 2%; in series [3] it was 0%; in series [5], 3%; in [6], 1%.

In the case of `COc1ccc(S(N)(=O)=O)cc1C(=O)Nc1cccc(-c2nncn2C(C)C)n1`, the inhibition in series [9] was -6%; in series [2] it was -3%; in [3], -8%. Further, the clearance in series [1] amounted to 35 mL/min/kg. In addition, the bioavailability in series [10] is < 1%. In addition, the CLH in series [7] was < 6 µL/min/1e6 cells. The solubility thermodynamic in series [8] is 1.2 µM (≈ 0.5 µg/mL).
